In the library only some 3.8% were active in any assay of this set; here they are far more common.
Granule exo inh: lytic granule exocytosis inhibition. inhibition, % at 10 µM. actives 0.66% (n = 360,000). AID 651702. TALL-104 LAMP-1 surface exposure, flow cytometry; cells stimulated with thapsigargin and PMA;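 active = inhibition above about 55%, limit read from the data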
T cell modulator: T cell immune modulators affecting CD8 T cell-vesicle binding. 2C CD8+ T cell-vesicle binding, flow cytometry; hits give low values. response (vesicle binding), % at 7 µM. actives 0.068% (n = 330,000). AID 2052;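 active = response, share of CD8 T cells binding vesicles, and their 90th percentile fluorescence all below set limits, cut at about 80% in these data, passing the limit was not always enough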;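 also: values below 100% mean blocked vesicle binding to the CD8+ T cells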
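Also added: QL9-peptide-loaded Drosophila micro-vesicles bearing Ld, ICAM-1 and B7-1; Test system: purified 2C TCR transgenic mouse naive CD8+ T cells; Measured by: cytometric PE anti-B7-1 and Alexa647 anti-CD8 signals after 1% paraformaldehyde fixation; Timing: binding step 1.5 h, 37 °C, antibody labelling 20 min, ice.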
B2AR ag: human beta-2 adrenergic receptor agonism by FAP | P07550 | Am2.2-beta2AR cells, FAP receptor internalization, flow cytometry | response, % (test concentration not listed) | actives 0.43% (n = 340,000) | AID 504454;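 active = response above a set limit, near 3 SD of response in nonfluorescent compounds, cut at about 42% in these data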
Target sequence (P07550 whole entry, looked up): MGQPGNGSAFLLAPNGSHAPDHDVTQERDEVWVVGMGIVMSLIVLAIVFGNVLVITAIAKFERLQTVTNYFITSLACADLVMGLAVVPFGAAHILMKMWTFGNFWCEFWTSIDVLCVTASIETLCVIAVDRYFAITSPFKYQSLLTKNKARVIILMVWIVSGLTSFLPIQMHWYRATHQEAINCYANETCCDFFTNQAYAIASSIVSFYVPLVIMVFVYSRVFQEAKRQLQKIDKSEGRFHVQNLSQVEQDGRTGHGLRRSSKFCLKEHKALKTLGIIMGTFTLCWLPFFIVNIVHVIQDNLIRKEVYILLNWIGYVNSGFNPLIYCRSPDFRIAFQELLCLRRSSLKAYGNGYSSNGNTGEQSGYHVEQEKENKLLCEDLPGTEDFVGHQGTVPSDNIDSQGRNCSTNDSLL
V-ATPase pHluor: regulators of yeast V-ATPase proton transport. S. cerevisiae, pHLuorin cytosolic pH fluorescence. response, % at 10 µM. actives 0.37% (n = 350,000); in the data active = response mostly above about 7.3%, no sharp cut-off; inactive = mostly below about 5.4%; also: actives read high
MPTP block: inhibitors of mitochondrial permeability transition pore; actives 1.4% (n = 360,000); isolated mouse mitochondria, Ca2+ swelling absorbance, 30 min; inhibition, % at 10 µM; AID 602449;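 active = inhibition of 50% or more, scaled per plate between neutral and stimulator controls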;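 also: 0% = DMSO wells given calcium and 100% = 1 mM EGTA wells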
rCAG binder: binds r(CAG) RNA repeats; inhibition, % at 3 µM; r(CAG) RNA repeat, TO-PRO-1 dye displacement fluorescence; actives 1.3% (n = 370,000); AID 651821;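 active = inhibition above the plate cutoff, the mean of all test compounds on that plate plus 3 SD, cut at about 35% in these data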;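 also: 0% = DMSO alone and 100% = 100 µM mitoxantrone as full dye displacement; higher means more dye released from RNA so lower well fluorescence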
rCAG binder conf: r(CAG) RNA repeat binding, confirmation; actives 70% (n = 4,300); shares compounds with rCAG binder; TO-PRO-1 dye displacement fluorescence; inhibition, % at 3 µM;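 active = inhibition above a per-plate cutoff, the mean inhibition of sample wells plus 3 SD, cut at about 35% in these data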;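 also: loss of TO-PRO-1 fluorescence as compound displaces dye from 1x1 AA loop RNA; 0% = DMSO only wells and 100% = 100 µM mitoxantrone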
DNA CAG counter: counter-screen for rCAG RNA binders: DNA CAG dye complex inhibitors | d(CAG) DNA oligo TO-PRO-1 dye displacement, fluorescence | inhibition, % at 3 µM | actives 94% (n = 4,300) | shares compounds with rCAG binder;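 active = inhibition above its plate's cutoff, the mean test-well inhibition plus 3 SD, cut at about 4.8% in these data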;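 also: 0% = DNA dye mix with DMSO and 100% = 100 µM mitoxantrone; hits displace the dye from DNA and so lower well fluorescence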
Active calls of the source: *; i = inactive; / = no result shown.

SMILES	Granule exo inh	T cell modulator	B2AR ag	V-ATPase pHluor	MPTP block	rCAG binder	rCAG binder conf	DNA CAG counter
COc1ccc(OC)c(S(=O)(=O)N2CCCCC2C(=O)N2CCCN(C)CC2)c1 (stereo not drawn)	/	/	/	/	/	6.1	/	/
CC(=O)N1CCc2cc(S(=O)(=O)NCCCN3CCCCC3)ccc21	-10.9	83.8	-3.2	2.5	-2.3	-1.5	/	/
CC(C)[C@H](NC(=O)c1ccco1)C(=O)N1CCC[C@H]1C(=O)NCc1ccccc1	/	/	/	/	/	1.9	/	/
O=C(Nc1ccc(N2CCCC2)cc1)c1ccc(Br)o1	9.2	184.9	-3.4	6.8	1.7	1.6	/	/
O=C(CSc1ccc2ccccc2c1)Nc1ccc(S(=O)(=O)Nc2nccs2)cc1	-1.7	576.4	8.9	1.2	1.3	74.4*	70.7*	35.9*
Cc1ccc(S(=O)(=O)/N=C2/NC(=O)/C(=C/c3ccccn3)S2)cc1	-2.9	102.4	2.8	-0.9	-1.3	44.6*	37.3*	10.2*
Cc1cccc(NC(=S)NC(=O)/C=C/c2ccco2)c1	-1.5	400.5	1.0	-2.7	1.0	36.6*	29.4	14.4*
C[C@@H]1OC(C2CCCCC2)N(C)[C@H]2C[C@H]3c4[nH]c5cccc(-c6cccc(F)c6)c5c4CCN3C(=O)[C@@H]12 (stereo partly drawn)	/	/	/	/	/	13.4	/	/
COc1cc2[nH]c(=S)nc(Nc3ccc(NC(C)=O)cc3)c2cc1OC	0.6	207.8	3.4	3.0	0.3	37.1*	7.7	6.4*
CC[C@@]1(c2cccc(Cl)c2)C(=O)N(C(=O)OC(C)C)N1C(=O)OC(C)C	/	/	/	/	/	-1.0	/	/
CC1CCN(C(=S)Nc2ccc(SC(F)F)cc2)CC1	0.9	215.2	-7.8	1.0	-0.4	-0.3	/	/
O=C(O)c1ccc(Nc2nc(-c3cc4ccccc4oc3=O)cs2)cc1O	1.6	/	-17.6	2.4	-1.2	72.1*	83.5*	47.9*
O=C(O)c1cccc(-n2cccc2/C=C2/NC(=O)N(c3ccc(Cl)cc3)C2=O)c1	9.1	/	-5.9	-1.0	-0.5	71.8*	69.3*	30.0*
CCN(C(=S)Nc1cccc(C)c1)c1ccccc1	-0.8	747.1	-1.9	1.2	0.0	2.3	/	/
Cc1ccc(S(=O)(=O)CCC(=O)OCC(=O)N2CCN(S(=O)(=O)c3ccccc3)CC2)cc1	0.8	295.9	-0.8	1.3	0.2	-4.3	/	/
CC(C)C(Nc1ncnc2c1oc1ccccc12)C(=O)O (stereo not drawn)	-5.1	384.7	-4.7	0.7	2.4	2.3	/	/
O=C(CC(=O)c1cc(Cl)ccc1O)c1ccccc1	0.0	/	11.9	2.0	22.5	3.5	/	/
Cc1ccc(-c2cc(C(=O)Nc3ccc(S(=O)(=O)Nc4onc(C)c4C)cc3)[nH]n2)c(O)c1	-1.9	112.3	17.5	-1.4	3.2	84.4*	78.3*	44.3*
O=C(O)c1cccc(N/N=C/c2cn(-c3ccccc3)nc2-c2cccs2)c1	-1.4	270.1	-7.2	-2.5	-1.1	48.1*	75.9*	36.7*
CC(=O)c1ccc(NS(=O)(=O)c2cccc(C(=O)Nc3ccccc3C(=O)O)c2)cc1	-2.3	192.0	-3.6	0.9	-1.2	48.6*	29.2	6.4*
NC1=NC(=O)/C(=C/c2cn(Cc3ccccc3)c3ccccc23)S1	-1.8	323.2	8.0	-5.0	1.0	44.5*	18.0	11.4*
Cc1nc(SCc2nc3ccc(F)cc3[nH]2)c2oc3ccccc3c2n1	-5.6	i	7.9	1.7	5.1	4.2	/	/
COc1ccccc1NC(=O)CSc1sc2c(O)cc(=O)[nH]c2c1C#N	2.2	407.2	3.3	-1.5	-1.4	52.2*	17.9	8.2*
CC1=Nc2nc(N3CCCCC3)c(C#N)c3c4c(nc(c23)N1)N(c1ccc(C(C)C)cc1)C(=O)C4	0.3	199.0	-7.9	-0.3	10.6	62.4*	38.5*	21.7*

High-throughput results as filed in PubChem BioAssay.
